Results: ChEMBL document CHEMBL5724801, “EUbOPEN Chemogenomics Library - Multiplex” (2024)
“And” between values parts separate entries of the source, which are not always exact repeats. Equal entries are not always repeated.

Key:
Type in all cases: toxicity, cell-based
[1] = tested on: Fibroblast; assay: Multiplex assay against human fibroblast
Procedure, shortened: (§1)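 Cells stained live at seeding with Hoechst33342, BioTracker Green Microtubule Cytoskeleton Dye, MitoTracker Red and Annexin V Alexa Fluor 680 were imaged on a CQ1 microscope at 37°C and 5% CO2 after compound addition. Their classification by CellPathfinder machine-learning gating ran from Hoechst high-intensity objects versus normal cells, to healthy, pyknosed or fragmented nuclei among normal cells, to mitotic or apoptotic among pyknosed cells. Tubulin, mitochondrial-mass and membrane-permeability phenotypes are per cents of healthy-nucleus cells.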

[2] = tested on: HEK-293T; assay: Multiplex assay against HEK293T; settings: human; procedure, shortened: as §1
[3] = tested on: U2OS; assay: Multiplex assay against U2OS; settings: human; procedure, shortened: as §1
[4] = 12 h, 1 µM, compound concentration 1 uM
[5] = 12 h, 10 µM, compound concentration 10 uM
[6] = 24 h, 1 µM, compound concentration 1 uM
[7] = 24 h, 10 µM, compound concentration 10 uM
[8] = 48 h, 1 µM, compound concentration 1 uM
[9] = 48 h, 10 µM, compound concentration 10 uM

## CCCCCN1C(=O)C2(COc3cc4c(cc32)OCO4)c2ccccc21 (stereo not given)
[1]; [4]
  Population Apoptotic (%): 17.31% and 20.59%
  Population Fragmented Nuclei (%): 11.05% and 2.26%
  Population Healthy Nuclei (%): 61.58% and 82.35%
  Population Hoechst High Intensity Objects (%): 0%
  Population Membrane Permeable-Phenotype (%): 2.56% and 3.85%
  Population Mitochondria Different-Phenotype (%): 11.97% and 6.04%
  Population Mitotic Cells (%): 82.69% and 79.41%
  Population Normal (%): 100%
  Population Pyknosed Nuclei (%): 27.37% and 15.38%
  Population Tubulin-Different-Phenotype (%): 20.51% and 12.09%
  Total Cell Count: 190 and 221
[1]; [5]
  Population Fragmented Nuclei (%): 8.24% and 5.79%
  Population Healthy Nuclei (%): 54.95% and 72.97%
  Population Hoechst High Intensity Objects (%): 0%
  Population Membrane Permeable-Phenotype (%): 4% and 3.7%
  Population Mitochondria Different-Phenotype (%): 14% and 13.76%
  Population Mitotic Cells (%): 97.01% and 85.45%
  Population Normal (%): 100%
  Population Pyknosed Nuclei (%): 36.81% and 21.24%
  Population Tubulin-Different-Phenotype (%): 36% and 35.45%
  Total Cell Count: 182 and 259
[1]; [6]
  Population Apoptotic (%): 18.18% and 13.04%
  Population Fragmented Nuclei (%): 9.76% and 2.67%
  Population Healthy Nuclei (%): 74.15% and 87.11%
  Population Hoechst High Intensity Objects (%): 0%
  Population Membrane Permeable-Phenotype (%): 4.61% and 1.53%
  Population Mitochondria Different-Phenotype (%): 7.89% and 4.59%
  Population Mitotic Cells (%): 81.82% and 86.96%
  Population Normal (%): 100%
  Population Pyknosed Nuclei (%): 16.1% and 10.22%
  Population Tubulin-Different-Phenotype (%): 16.45% and 15.82%
  Total Cell Count: 205 and 225
[1]; [7]
  Population Apoptotic (%): 4.65% and 8.82%
  Population Fragmented Nuclei (%): 8.78% and 2.37%
  Population Healthy Nuclei (%): 70.24% and 84.19%
  Population Hoechst High Intensity Objects (%): 0%
  Population Membrane Permeable-Phenotype (%): 1.39% and 0.94%
  Population Mitochondria Different-Phenotype (%): 13.19% and 12.21%
  Population Mitotic Cells (%): 95.35% and 91.18%
  Population Normal (%): 100%
  Population Pyknosed Nuclei (%): 20.98% and 13.44%
  Population Tubulin-Different-Phenotype (%): 42.36% and 37.09%
  Total Cell Count: 205 and 253
[1]; [8]
  Population Fragmented Nuclei (%): 11.57% and 4.05%
  Population Healthy Nuclei (%): 82.41% and 89.64%
  Population Hoechst High Intensity Objects (%): 0%
  Population Membrane Permeable-Phenotype (%): 1.12% and 3.02%
  Population Mitotic Cells (%): 92.31% and 64.29%
  Population Normal (%): 100%
  Population Pyknosed Nuclei (%): 6.02% and 6.31%
  Population Tubulin-Different-Phenotype (%): 5.62% and 14.07%
  Total Cell Count: 216 and 222
[1]; [9]
  Population Apoptotic (%): 37.5% and 23.53%
  Population Fragmented Nuclei (%): 7.32% and 3.05%
  Population Healthy Nuclei (%): 84.88% and 90.46%
  Population Hoechst High Intensity Objects (%): 0%
  Population Membrane Permeable-Phenotype (%): 1.15% and 2.95%
  Population Mitochondria Different-Phenotype (%): 15.52% and 5.91%
  Population Mitotic Cells (%): 62.5% and 76.47%
  Population Normal (%): 100%
  Population Pyknosed Nuclei (%): 7.8% and 6.49%
  Population Tubulin-Different-Phenotype (%): 16.09% and 33.76%
  Total Cell Count: 205 and 262
[2]; [4]
  Population Apoptotic (%): 10.57% and 8.94%
  Population Fragmented Nuclei (%): 1.96% and 2%
  Population Hoechst High Intensity Objects (%): 0%
  Population Membrane Permeable-Phenotype (%): 0%
  Population Mitotic Cells (%): 89.43% and 91.06%
  Population Normal (%): 100%
  Population Pyknosed Nuclei (%): 40.2% and 82%
  Total Cell Count: 306 and 150
[2]; [5]
  Population Apoptotic (%): 8.79% and 6.67%
  Population Fragmented Nuclei (%): 0.63% and 1.94%
  Population Hoechst High Intensity Objects (%): 0.31% and 0%
  Population Membrane Permeable-Phenotype (%): 1.48% and 0%
  Population Mitochondria Different-Phenotype (%): 29.63% and 35.29%
  Population Mitotic Cells (%): 91.21% and 93.33%
  Population Normal (%): 99.69% and 100%
  Population Pyknosed Nuclei (%): 57.05% and 87.1%
  Total Cell Count: 320 and 155
[2]; [6]
  Population Apoptotic (%): 13.4% and 12.71%
  Population Fragmented Nuclei (%): 1.54% and 2.04%
  Population Healthy Nuclei (%): 79.73% and 37.76%
  Population Hoechst High Intensity Objects (%): 0% and 0.51%
  Population Membrane Permeable-Phenotype (%): 1.21% and 2.7%
  Population Mitochondria Different-Phenotype (%): 16.46% and 10.81%
  Population Mitotic Cells (%): 86.6% and 87.29%
  Population Normal (%): 100% and 99.49%
  Population Tubulin-Different-Phenotype (%): 11.86% and 4.05%
  Total Cell Count: 518 and 197
[2]; [7]
  Population Apoptotic (%): 19.31% and 11.94%
  Population Fragmented Nuclei (%): 1.12% and 2.34%
  Population Hoechst High Intensity Objects (%): 0.22% and 0%
  Population Membrane Permeable-Phenotype (%): 1.34% and 0%
  Population Mitochondria Different-Phenotype (%): 25.5% and 21.21%
  Population Mitotic Cells (%): 80.69% and 88.06%
  Population Normal (%): 99.78% and 100%
  Population Pyknosed Nuclei (%): 32.37% and 78.36%
  Population Tubulin-Different-Phenotype (%): 30.2% and 15.15%
  Total Cell Count: 449 and 171
[2]; [8]
  Population Apoptotic (%): 9.4% and 23.88%
  Population Fragmented Nuclei (%): 2.17% and 2.27%
  Population Healthy Nuclei (%): 88.04% and 75.97%
  Population Hoechst High Intensity Objects (%): 0% and 0.65%
  Population Membrane Permeable-Phenotype (%): 4.37% and 2.99%
  Population Mitochondria Different-Phenotype (%): 13.77% and 12.82%
  Population Mitotic Cells (%): 90.6% and 76.12%
  Population Normal (%): 100% and 99.35%
  Population Pyknosed Nuclei (%): 9.78% and 21.75%
[2]; [9]
  Population Fragmented Nuclei (%): 2.44% and 0.93%
  Population Healthy Nuclei (%): 80.51% and 57.41%
  Population Hoechst High Intensity Objects (%): 0%
  Population Membrane Permeable-Phenotype (%): 5.04% and 0%
  Population Mitochondria Different-Phenotype (%): 42.8% and 31.45%
  Population Mitotic Cells (%): 93.2% and 75.56%
  Population Normal (%): 100%
  Population Pyknosed Nuclei (%): 17.05% and 41.67%
[3]; [4]
  Population Apoptotic (%): 29.41% and 64%
  Population Fragmented Nuclei (%): 1.7% and 1.92%
  Population Healthy Nuclei (%): 87.47% and 82.05%
  Population Hoechst High Intensity Objects (%): 0%
  Population Membrane Permeable-Phenotype (%): 0.49% and 3.91%
  Population Mitochondria Different-Phenotype (%): 0.24% and 7.81%
  Population Mitotic Cells (%): 70.59% and 36%
  Population Normal (%): 100%
  Population Pyknosed Nuclei (%): 10.83% and 16.03%
  Population Tubulin-Different-Phenotype (%): 0.49% and 0%
[3]; [5]
  Population Apoptotic (%): 35.71% and 31.82%
  Population Fragmented Nuclei (%): 1.52% and 0%
  Population Healthy Nuclei (%): 91.37% and 84.93%
  Population Hoechst High Intensity Objects (%): 0%
  Population Membrane Permeable-Phenotype (%): 1.94% and 4.84%
  Population Mitotic Cells (%): 64.29% and 68.18%
  Population Normal (%): 100%
  Population Pyknosed Nuclei (%): 7.11% and 15.07%
  Population Tubulin-Different-Phenotype (%): 2.22% and 2.42%
  Total Cell Count: 394 and 146
[3]; [6]
  Population Apoptotic (%): 41.07% and 40%
  Population Fragmented Nuclei (%): 1.74% and 2.44%
  Population Healthy Nuclei (%): 89.42% and 80.49%
  Population Hoechst High Intensity Objects (%): 0%
  Population Membrane Permeable-Phenotype (%): 0.88% and 2.42%
  Population Mitochondria Different-Phenotype (%): 0% and 7.27%
  Population Mitotic Cells (%): 58.93% and 60%
  Population Normal (%): 100%
  Population Pyknosed Nuclei (%): 8.85% and 17.07%
  Population Tubulin-Different-Phenotype (%): 0.18% and 1.82%
[3]; [7]
  Population Apoptotic (%): 23.33% and 32.14%
  Population Fragmented Nuclei (%): 2.09% and 1.2%
  Population Healthy Nuclei (%): 86.5% and 81.93%
  Population Hoechst High Intensity Objects (%): 0%
  Population Membrane Permeable-Phenotype (%): 1.1% and 8.09%
  Population Mitotic Cells (%): 76.67% and 67.86%
  Population Normal (%): 100%
  Population Pyknosed Nuclei (%): 11.41% and 16.87%
  Population Tubulin-Different-Phenotype (%): 2.42% and 3.68%
[3]; [8]
  Population Apoptotic (%): 40.17% and 47.5%
  Population Fragmented Nuclei (%): 3.56% and 1.97%
  Population Healthy Nuclei (%): 86.74% and 86.8%
  Population Hoechst High Intensity Objects (%): 0%
  Population Membrane Permeable-Phenotype (%): 0.86% and 1.29%
  Population Mitochondria Different-Phenotype (%): 0% and 3.56%
  Population Mitotic Cells (%): 59.83% and 52.5%
  Population Normal (%): 100%
  Population Pyknosed Nuclei (%): 9.69% and 11.24%
  Population Tubulin-Different-Phenotype (%): 0.38% and 0.97%
[3]; [9]
  Population Apoptotic (%): 41.89% and 71.05%
  Population Fragmented Nuclei (%): 2.63% and 1.47%
  Population Healthy Nuclei (%): 89.58% and 84.56%
  Population Hoechst High Intensity Objects (%): 0%
  Population Membrane Permeable-Phenotype (%): 0.71% and 3.91%
  Population Mitotic Cells (%): 58.11% and 28.95%
  Population Normal (%): 100%
  Population Pyknosed Nuclei (%): 7.79% and 13.97%
  Population Tubulin-Different-Phenotype (%): 1.29% and 1.74%
